From ChEMBL document CHEMBL1131421, “Tetrahydro-isoquinoline-based factor Xa inhibitors” (J Med Chem, 1998)

Tests used:
Prothrombin [1] = target: T1, Prothrombin (Homo sapiens, UniProt P00734); experiment: The Anti-coagulant activity was tested by measuring thrombin clotting time (TT); assay type: functional
Method in brief: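 Thrombin clotting time in human citrated plasma (blood 9:1 with 0.11 mol/L citrate, spun 3000 rpm 10 min, stored RT ≤8 h); plasma with compound in DMSO or DMSO control incubated 2 min at 37 °C in coagulometer. Clotting measured at 500, 100, 50, 5, 0.5 μM in plasma; doubling concentration (ED200) obtained by nonlinear regression of y = a + b·x^c.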

Prothrombin [2] = target: T1, Prothrombin; experiment: The inhibition constant against human thrombin
Coagulation factor X = Coagulation factor X (Homo sapiens, UniProt P00742); experiment: The inhibition constant against human Coagulation factor X
Chain of Coagulation factor X (P00742 41-179 limits assumed): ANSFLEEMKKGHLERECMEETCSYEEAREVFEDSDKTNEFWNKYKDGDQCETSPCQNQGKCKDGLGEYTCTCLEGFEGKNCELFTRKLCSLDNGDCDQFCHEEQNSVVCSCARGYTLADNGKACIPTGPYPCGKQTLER
Chain of Coagulation factor X (P00742 235-488 limits assumed): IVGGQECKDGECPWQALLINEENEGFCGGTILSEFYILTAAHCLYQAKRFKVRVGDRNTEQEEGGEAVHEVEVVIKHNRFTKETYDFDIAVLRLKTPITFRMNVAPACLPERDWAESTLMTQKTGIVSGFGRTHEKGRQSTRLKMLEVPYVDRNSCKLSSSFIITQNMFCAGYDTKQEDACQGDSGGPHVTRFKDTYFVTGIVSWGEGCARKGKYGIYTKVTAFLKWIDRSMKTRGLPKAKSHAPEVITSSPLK

[3] = The Anti-coagulant activity was tested by measuring activated partial thromboplastin time (aPTT); assay type: functional
Method in brief: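 Human citrated plasma (blood 9:1 with 0.11 mol/L sodium citrate, spun 3000 rpm 10 min, RT, used within 8 h) plus aPTT reagent and compound in DMSO (DMSO-only control), 3 min at 37 °C in a coagulometer; clotting time recorded at 1000, 200, 100, 10, 1 μM in plasma. ED200 (aPTT-doubling concentration) from nonlinear fit of y = a + b·x^c; quadruplicate determinations.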

Trypsin = Trypsin (Homo sapiens, UniProt P07477+P07478+P35030); experiment: The inhibition constant against human trypsin; assay type: protein assay
Plasminogen = Plasminogen (Homo sapiens, UniProt P00747); experiment: The inhibition constant against human plasmin
Chain of Plasminogen (P00747 97-580 limits assumed): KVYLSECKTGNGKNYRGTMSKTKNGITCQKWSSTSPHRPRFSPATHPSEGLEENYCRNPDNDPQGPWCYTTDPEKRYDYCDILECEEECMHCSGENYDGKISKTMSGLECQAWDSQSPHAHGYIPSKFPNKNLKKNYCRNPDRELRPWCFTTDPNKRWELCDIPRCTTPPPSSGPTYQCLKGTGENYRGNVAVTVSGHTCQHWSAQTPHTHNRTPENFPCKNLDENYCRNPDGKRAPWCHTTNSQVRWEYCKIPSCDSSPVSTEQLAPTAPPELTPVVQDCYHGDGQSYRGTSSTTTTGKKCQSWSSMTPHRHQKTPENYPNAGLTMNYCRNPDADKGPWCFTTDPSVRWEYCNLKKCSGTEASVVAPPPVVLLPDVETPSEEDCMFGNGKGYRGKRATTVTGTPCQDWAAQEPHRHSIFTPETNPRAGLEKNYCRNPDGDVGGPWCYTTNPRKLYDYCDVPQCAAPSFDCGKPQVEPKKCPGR
Chain of Plasminogen (P00747 581-810 limits assumed): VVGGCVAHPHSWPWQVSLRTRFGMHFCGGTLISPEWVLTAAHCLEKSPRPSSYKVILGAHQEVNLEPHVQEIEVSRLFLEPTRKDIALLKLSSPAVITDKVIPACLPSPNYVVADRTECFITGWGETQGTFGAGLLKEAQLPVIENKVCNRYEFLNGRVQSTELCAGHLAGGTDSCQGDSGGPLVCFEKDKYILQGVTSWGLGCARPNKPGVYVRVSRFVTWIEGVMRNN

## CCOC(=O)C(Oc1ccc2c(c1)CN(C(=N)N)CC2)c1ccc(OC2CCN(C(=N)CC)CC2)cc1 (stereo not drawn)
Prothrombin [1]
  ED200: 70 µM
Prothrombin [2]
  Ki: 20 µM
Coagulation factor X
  Ki: 0.03 µM
[3]
  ED200: 10 µM
Trypsin
  Ki: 0.08 µM

## N=C(N)N1CCc2ccc(OC(C(=O)O)c3ccc(O[C@H]4CCNC4)cc3)cc2C1 (stereo partly drawn)
Prothrombin [1]
  ED200: > 500 µM
Prothrombin [2]
  Ki: > 100 µM
Coagulation factor X
  Ki: 1 µM
Plasminogen
  Ki: 10 µM
[3]
  ED200: 50 µM
Trypsin
  Ki: 10 µM

## CCOC(=O)C(Oc1ccc2c(c1)CN(C(=N)N)CC2)c1ccc(OC2CCN(C(=N)c3ccc(OC)cc3)CC2)cc1 (stereo not drawn)
Prothrombin [1]
  ED200: 32 µM
Prothrombin [2]
  Ki: 5 µM
Coagulation factor X
  Ki: 0.021 µM
[3]
  ED200: 6 µM
Trypsin
  Ki: 0.2 µM

## CC(=N)N1CC[C@H](Oc2ccc([C@H](Cc3ccc4ccc(C(=N)N)cc4c3)C(=O)O)cc2)C1.Cl [DX-9065A HYDROCHLORIDE HYDRATE]
Plasminogen
  Ki: 11 µM
Trypsin
  Ki: 2 µM

## CC(=N)N1CCC(Oc2ccc(C(Oc3ccc4c(c3)CN(C(=N)N)CC4)C(=O)O)cc2)CC1 (stereo not drawn)
Prothrombin [1]
  ED200: > 500 µM
Prothrombin [2]
  Ki: > 100 µM
Coagulation factor X
  Ki: 0.055 µM
Plasminogen
  Ki: 52 µM
[3]
  ED200: 11 µM
Trypsin
  Ki: 2 µM

## CCOC(=O)C(Oc1ccc2c(c1)CN(C(=N)N)CC2)c1ccc(OC2CCNCC2)cc1 (stereo not drawn)
Prothrombin [1]
  ED200: 71 µM
Prothrombin [2]
  Ki: 16 µM
Coagulation factor X
  Ki: 2 µM
Plasminogen
  Ki: 25 µM
[3]
  ED200: 26 µM
Trypsin
  Ki: 3 µM

## N=C(N)N1CCc2ccc(OC(C(=O)O)c3ccc(O[C@H]4CCN(C(=N)N)C4)cc3)cc2C1 (stereo partly drawn)
Prothrombin [1]
  ED200: > 500 µM
Prothrombin [2]
  Ki: > 100 µM
Coagulation factor X
  Ki: 0.2 µM
[3]
  ED200: 40 µM
Trypsin
  Ki: 1 µM

## CCOC(=O)C(Oc1ccc2c(c1)CN(C(=N)N)CC2)c1ccc(OC2CCOCC2)cc1 (stereo not drawn)
Prothrombin [1]
  ED200: 500 µM
Prothrombin [2]
  Ki: 8 µM
Coagulation factor X
  Ki: 2 µM
Plasminogen
  Ki: 26 µM
[3]
  ED200: 250 µM
Trypsin
  Ki: 3 µM

## CCOC(=O)C(Oc1ccc2c(c1)CN(C(=N)N)CC2)c1ccc(O[C@H]2CCN(C3=CC(=O)CC(C)(C)C3)C2)cc1 (stereo partly drawn)
Prothrombin [1]
  ED200: 90 µM
Prothrombin [2]
  Ki: > 100 µM
Coagulation factor X
  Ki: 0.2 µM
Plasminogen
  Ki: 50 µM
[3]
  ED200: 24 µM
Trypsin
  Ki: 10 µM

## COc1ccc(C(=N)N2CCC(Oc3ccc(C(Oc4ccc5c(c4)CN(C(=N)N)CC5)C(=O)O)cc3)CC2)cc1 (stereo not drawn)
Prothrombin [1]
  ED200: > 500 µM
Prothrombin [2]
  Ki: > 100 µM
Coagulation factor X
  Ki: 0.026 µM
[3]
  ED200: 7 µM
Trypsin
  Ki: 0.2 µM

## N=C(N)N1CCc2ccc(OC(C(=O)O)c3ccc(OC4CCOCC4)cc3)cc2C1 (stereo not drawn)
Prothrombin [1]
  ED200: > 500 µM
Prothrombin [2]
  Ki: > 100 µM
Coagulation factor X
  Ki: 3 µM
Plasminogen
  Ki: 25 µM
[3]
  ED200: > 500 µM
Trypsin
  Ki: 12 µM

## CCOC(=O)C(Oc1ccc2c(c1)CN(C(=N)N)CC2)c1ccc(OC2CCN(C(C)=N)CC2)cc1 (stereo not drawn)
Prothrombin [1]
  ED200: 53 µM
Prothrombin [2]
  Ki: 15 µM
Coagulation factor X
  Ki: 0.03 µM
Plasminogen
  Ki: 25 µM
[3]
  ED200: 3 µM
Trypsin
  Ki: 0.4 µM

## CC(=O)N1CCC(Oc2ccc(C(Oc3ccc4c(c3)CN(C(=N)N)CC4)C(=O)O)cc2)CC1 (stereo not drawn)
Prothrombin [1]
  ED200: > 500 µM
Prothrombin [2]
  Ki: > 100 µM
Coagulation factor X
  Ki: 0.4 µM
[3]
  ED200: 150 µM
Trypsin
  Ki: 5 µM

## CC(=N)N1CC[C@H](Oc2ccc(C(Oc3ccc4c(c3)CN(C(=N)N)CC4)C(=O)O)cc2)C1 (stereo partly drawn)
Prothrombin [1]
  ED200: > 500 µM
Prothrombin [2]
  Ki: > 100 µM
Coagulation factor X
  Ki: 0.08 µM
[3]
  ED200: 30 µM
Trypsin
  Ki: 10 µM

## N=C(N)N1CCc2ccc(OC(C(=O)O)c3ccc(OC4CCNCC4)cc3)cc2C1 (stereo not drawn)
Prothrombin [1]
  ED200: > 500 µM
Prothrombin [2]
  Ki: > 100 µM
Coagulation factor X
  Ki: 2 µM
Plasminogen
  Ki: 25 µM
[3]
  ED200: 190 µM
Trypsin
  Ki: 6 µM

## CCOC(=O)C(Oc1ccc2c(c1)CN(C(=N)N)CC2)c1ccc(O[C@H]2CCN(C(C)=N)C2)cc1 (stereo partly drawn)
Prothrombin [1]
  ED200: 100 µM
Prothrombin [2]
  Ki: > 100 µM
Coagulation factor X
  Ki: 0.1 µM
[3]
  ED200: 10 µM
Trypsin
  Ki: 2 µM

## CCOC(=O)C(Oc1ccc2c(c1)CN(C(=N)N)CC2)c1ccc(OC2CCN(C(=N)N)CC2)cc1 (stereo not drawn)
Prothrombin [1]
  ED200: 54 µM
Prothrombin [2]
  Ki: 8 µM
Coagulation factor X
  Ki: 0.028 µM
Plasminogen
  Ki: 25 µM
[3]
  ED200: 3 µM
Trypsin
  Ki: 0.2 µM

## CCOC(=O)C(Oc1ccc2c(c1)CN(C(=N)N)CC2)c1ccc(O[C@H]2CCNC2)cc1 (stereo partly drawn)
Prothrombin [1]
  ED200: 140 µM
Prothrombin [2]
  Ki: > 100 µM
Coagulation factor X
  Ki: 0.4 µM
Plasminogen
  Ki: 40 µM
[3]
  ED200: 26 µM
Trypsin
  Ki: 6 µM

## C=CCOC(=O)N1CCC(Oc2ccc(C(Oc3ccc4c(c3)CN(C(=N)N)CC4)C(=O)OCC)cc2)CC1 (stereo not drawn)
Prothrombin [1]
  ED200: > 500 µM
Prothrombin [2]
  Ki: 4 µM
Coagulation factor X
  Ki: 3 µM
Plasminogen
  Ki: 14 µM
[3]
  ED200: 260 µM

## CCOC(=O)C(Oc1ccc2c(c1)CN(C(=N)N)CC2)c1ccc(O[C@H]2CCN(C(=N)N)C2)cc1 (stereo partly drawn)
Prothrombin [1]
  ED200: 300 µM
Prothrombin [2]
  Ki: 13 µM
Coagulation factor X
  Ki: 0.2 µM
Plasminogen
  Ki: 45 µM
[3]
  ED200: 10 µM
Trypsin
  Ki: 2 µM

## N=C(N)N1CCC(Oc2ccc(C(Oc3ccc4c(c3)CN(C(=N)N)CC4)C(=O)O)cc2)CC1 (stereo not drawn)
Prothrombin [1]
  ED200: > 500 µM
Prothrombin [2]
  Ki: > 100 µM
Coagulation factor X
  Ki: 0.044 µM
Plasminogen
  Ki: 44 µM
[3]
  ED200: 9 µM
Trypsin
  Ki: 0.2 µM

## C=CCOC(=O)N1CC[C@H](Oc2ccc(C(Oc3ccc4c(c3)CN(C(=N)N)CC4)C(=O)OCC)cc2)C1 (stereo partly drawn)
Prothrombin [1]
  ED200: 500 µM
Prothrombin [2]
  Ki: > 100 µM
Coagulation factor X
  Ki: 0.2 µM
Plasminogen
  Ki: 10 µM
[3]
  ED200: 200 µM
Trypsin
  Ki: 9 µM

## C=CCN1CC[C@H](Oc2ccc(C(Oc3ccc4c(c3)CN(C(=N)N)CC4)C(=O)OCC)cc2)C1 (stereo partly drawn)
Prothrombin [1]
  ED200: 240 µM
Prothrombin [2]
  Ki: > 100 µM
Coagulation factor X
  Ki: 1 µM
Plasminogen
  Ki: 50 µM
[3]
  ED200: 27 µM
Trypsin
  Ki: 10 µM

## CCOC(=O)C(Oc1ccc2c(c1)CN(C(=N)N)CC2)c1ccc(OC2CCN(C(C)=O)CC2)cc1 (stereo not drawn)
Prothrombin [1]
  ED200: 200 µM
Prothrombin [2]
  Ki: > 100 µM
Coagulation factor X
  Ki: 3 µM
Plasminogen
  Ki: 10 µM
[3]
  ED200: 100 µM
Trypsin
  Ki: 10 µM

## CC1(C)CC(=O)C=C(N2CC[C@H](Oc3ccc(C(Oc4ccc5c(c4)CN(C(=N)N)CC5)C(=O)O)cc3)C2)C1 (stereo partly drawn)
Prothrombin [1]
  ED200: > 500 µM
Prothrombin [2]
  Ki: > 100 µM
Coagulation factor X
  Ki: 0.2 µM
Plasminogen
  Ki: 50 µM
[3]
  ED200: 200 µM
Trypsin
  Ki: 10 µM
